# Assay results as given in ChEMBL document CHEMBL5236602, “Synthesis and Characterization of NUC-7738, an Aryloxy Phosphoramidate of 3'-Deoxyadenosine, as a Potential Anticancer Agent” (J Med Chem, 2022).
# Active and inactive are the calls of the source. No cut-off for these calls is given here.
# What was measured:
# CCRF-CEM = experiment: Cytotoxicity against deoxynucleotidyl transferase-positive human CCRF-CEM cells assessed as cell death preincubated with adenosine deaminase inhibitor, EHNA for 5 mins followed by compound addition and […]; type: functional, cell-based
# KG-1 [1] = experiment: Cytotoxicity against human KG-1 cells assessed as cell death incubated for 72 hrs by MTS assay; type: functional
# In short: (§1)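 Contracted MTS assay. Cells seeded the day before treatment and exposed 72 h to nine serial concentrations (3.16-fold steps, top 198 μM), tested in duplicate. MTS added, then 4 h at 37 °C and absorbance read. LC50 is the concentration killing 50% of cells. MI% is the maximum inhibition over the tested range.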
# MV4-11 = experiment: Cytotoxicity against human MV4-11 cells assessed as maximum cell growth inhibition incubated for 72 hrs by MTS assay relative to control; type: functional
# In short: (§2)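 Cells from the 20-line panel were seeded the day before dosing, then exposed to compound for 72 h. MTS was added, followed by 4 h at 37 °C, and absorbance was read. Nine serial 3.16-fold dilutions were tested, top 198 μM, in duplicate. MI% is the maximum inhibitory effect across the tested concentration range.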
# MIA PaCa-2 = experiment: Cytotoxicity against human MIA PaCa-2 cells assessed as cell death incubated for 72 hrs by MTS assay; type: functional; details: read-out: LC50 (the source's name); in short: as §1
# THP-1 = experiment: Cytotoxicity against human THP-1 cells assessed as maximum cell growth inhibition incubated for 72 hrs by MTS assay relative to control; type: functional; in short: as §2
# Jurkat [2] = experiment: Cytotoxicity against human Jurkat cells assessed as maximum cell growth inhibition incubated for 72 hrs by MTS assay relative to control; type: functional; in short: as §2
# RPMI-8226 = experiment: Cytotoxicity against human RPMI-8226 cells assessed as cell death incubated for 72 hrs by MTS assay; type: functional; details: read-out: LC50 (the source's name); in short: as §1
# [3] = Metabolic stability in pooled cryopreserved human hepatocytes assessed as half life at 1 uM incubated for 60 mins by HPLC-MS/MS analysis; type: ADME, cell-based, Hepatocyte
# In short: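 Pooled cryopreserved human hepatocytes were thawed, washed and resuspended in Krebs–Henseleit buffer, pH 7.3. Compound was added at 1 μM final and incubated 0 and 60 min at 37 °C/5% CO2. Reactions were stopped with acetonitrile, centrifuged, and the supernatant analysed by HPLC-MS/MS.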
# KG-1 [4] = experiment: Cytotoxicity against human KG-1 cells assessed as maximum cell growth inhibition incubated for 72 hrs by MTS assay relative to control; type: functional; in short: as §2
# [5] = Prodrug conversion in human K562 cells assessed as fold increase in 3'-dATP level at 50 uM incubated for 2 hrs by LC-MS/MS analysis relative to 3'-Deoxyadenosine; type: ADME, cell-based; details: k562, 2 h
# RL [6] = experiment: Cytotoxicity against human RL cells assessed as cell death incubated for 72 hrs by MTS assay; type: functional; details: read-out: LC50 (the source's name); in short: as §1
# K562 = experiment: Potency index, ratio of 3'-Deoxyadenosine LC50 to test compound LC50 for cytotoxicity against human K562 cells assessed as cell death incubated for 72 hrs by MTS assay; type: functional
# Jurkat [7] = experiment: Cytotoxicity against human Jurkat cells assessed as cell death incubated for 72 hrs by MTS assay; type: functional; details: read-out: LC50 (the source's name); in short: as §1
# HL-60 = experiment: Cytotoxicity against human HL-60 cells assessed as cell death incubated for 72 hrs by MTS assay; type: functional; details: read-out: LC50 (the source's name); in short: as §1
# RL [8] = experiment: Cytotoxicity against deoxynucleotidyl transferase-negative human RL cells assessed as cell death preincubated with adenosine kinase inhibitor, A-134974 for 5 mins followed by compound addition and […]; type: functional, cell-based
smiles,measurement,setting,value
C[C@@H](NP(=O)(OC[C@@H]1C[C@@H](O)[C@H](n2cnc3c(N)ncnc32)O1)Oc1cccc2ccccc12)C(=O)OCc1ccccc1 (stereo not given in full),Activity,CCRF-CEM,Active
same,LC50,KG-1 [1],11.03 µM
same,Imax,MV4-11,99%
same,CC50,MIA PaCa-2,3.73 µM
same,Imax,THP-1,99%
same,Imax,Jurkat [2],100%
same,CC50,RPMI-8226,19 µM
same,half-life at 1 µM,[3],43.4 min
same,Imax,KG-1 [4],100%
same,fold change (FC),[5],3
same,CC50,RL [6],1.68 µM
same,RatioLC50,K562,3
same,CC50,Jurkat [7],0.9 µM
same,CC50,HL-60,6.37 µM
same,Activity,RL [8],Active
